# Laboratory results: ChEMBL document CHEMBL2375359, “Synthesis and antibacterial evaluation of novel pleuromutilin derivatives” (2013)
# Test system: Streptococcus agalactiae
# Experiment: Antibacterial activity against Streptococcus agalactiae at 80 ug/ml after 24 hrs by Oxford cup assay
# Type: functional
# Details: read-out: IZ
# Procedure, shortened: (§1)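 Oxford cup diffusion with clinical isolates. Inoculum made in 0.9% saline to a McFarland standard and spread evenly on nutrient agar. Compound solutions, prepared as for the agar dilution test, were added at the stated concentration to Oxford cups set equidistant on the agar surface. Inhibition zones were measured after 24 h at 37 °C.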
row,Structure (SMILES),zone of inhibition at 80 µg/mL [mm]
1,C=C[C@]1(C)C[C@@H](OC(=O)CSCCN(CC)CC)[C@]2(C)[C@H](C)CC[C@]3(CCC(=O)[C@H]32)[C@@H](C)[C@@H]1O [TIAMULIN],11.1
2,C=C[C@]1(C)C[C@@H](OC(=O)CSC(C)(C)CNC(=O)c2cc3ccccc3[nH]2)[C@]2(C)[C@H](C)CC[C@]3(CCC(=O)[C@H]32)[C@@H](C)[C@@H]1O,9.31

# Test system: Streptococcus agalactiae
# Experiment: Antibacterial activity against Streptococcus agalactiae at 160 ug/ml after 24 hrs by Oxford cup assay
# Type: functional
# Details: read-out: IZ
# Procedure, shortened: as §1
row,Structure (SMILES),zone of inhibition at 160 µg/mL [mm]
1,C=C[C@]1(C)C[C@@H](OC(=O)CSCCN(CC)CC)[C@]2(C)[C@H](C)CC[C@]3(CCC(=O)[C@H]32)[C@@H](C)[C@@H]1O [TIAMULIN],11.4
2,C=C[C@]1(C)C[C@@H](OC(=O)CSC(C)(C)CNC(=O)c2cc3ccccc3[nH]2)[C@]2(C)[C@H](C)CC[C@]3(CCC(=O)[C@H]32)[C@@H](C)[C@@H]1O,9.62

# Test system: Escherichia coli
# Experiment: Antibacterial activity against Escherichia coli at 80 ug/ml after 24 hrs by Oxford cup assay
# Type: functional
# Details: read-out: IZ
# Procedure, shortened: as §1
row,Structure (SMILES),zone of inhibition at 80 µg/mL [mm]
1,C=C[C@]1(C)C[C@@H](OC(=O)CSCCN(CC)CC)[C@]2(C)[C@H](C)CC[C@]3(CCC(=O)[C@H]32)[C@@H](C)[C@@H]1O [TIAMULIN],15.2
2,C=C[C@]1(C)C[C@@H](OC(=O)CSC(C)(C)CNC(=O)c2cc3ccccc3[nH]2)[C@]2(C)[C@H](C)CC[C@]3(CCC(=O)[C@H]32)[C@@H](C)[C@@H]1O,8.87

# Test system: Streptococcus agalactiae
# Experiment: Antibacterial activity against Streptococcus agalactiae at 320 ug/ml after 24 hrs by Oxford cup assay
# Type: functional
# Details: read-out: IZ
# Procedure, shortened: as §1
row,Structure (SMILES),zone of inhibition at 320 µg/mL [mm]
1,C=C[C@]1(C)C[C@@H](OC(=O)CSCCN(CC)CC)[C@]2(C)[C@H](C)CC[C@]3(CCC(=O)[C@H]32)[C@@H](C)[C@@H]1O [TIAMULIN],12.3
2,C=C[C@]1(C)C[C@@H](OC(=O)CSC(C)(C)CNC(=O)c2cc3ccccc3[nH]2)[C@]2(C)[C@H](C)CC[C@]3(CCC(=O)[C@H]32)[C@@H](C)[C@@H]1O,9.25

# Test system: Escherichia coli
# Experiment: Antibacterial activity against Escherichia coli at 160 ug/ml after 24 hrs by Oxford cup assay
# Type: functional
# Details: read-out: IZ
# Procedure, shortened: as §1
row,Structure (SMILES),zone of inhibition at 160 µg/mL [mm]
1,C=C[C@]1(C)C[C@@H](OC(=O)CSCCN(CC)CC)[C@]2(C)[C@H](C)CC[C@]3(CCC(=O)[C@H]32)[C@@H](C)[C@@H]1O [TIAMULIN],16.5
2,C=C[C@]1(C)C[C@@H](OC(=O)CSC(C)(C)CNC(=O)c2cc3ccccc3[nH]2)[C@]2(C)[C@H](C)CC[C@]3(CCC(=O)[C@H]32)[C@@H](C)[C@@H]1O,9.52

# Test system: Escherichia coli
# Experiment: Antibacterial activity against Escherichia coli at 320 ug/ml after 24 hrs by Oxford cup assay
# Type: functional
# Details: read-out: IZ
# Procedure, shortened: as §1
row,Structure (SMILES),zone of inhibition at 320 µg/mL [mm]
1,C=C[C@]1(C)C[C@@H](OC(=O)CSCCN(CC)CC)[C@]2(C)[C@H](C)CC[C@]3(CCC(=O)[C@H]32)[C@@H](C)[C@@H]1O [TIAMULIN],18.3
2,C=C[C@]1(C)C[C@@H](OC(=O)CSC(C)(C)CNC(=O)c2cc3ccccc3[nH]2)[C@]2(C)[C@H](C)CC[C@]3(CCC(=O)[C@H]32)[C@@H](C)[C@@H]1O,10.8

# Test system: Staphylococcus epidermidis
# Experiment: Antibacterial activity against methicillin-resistant Staphylococcus epidermidis at 80 ug/ml after 24 hrs by Oxford cup assay
# Type: functional
# Details: read-out: IZ
# Procedure, shortened: (§2)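 Oxford cup diffusion: clinical isolate inoculum in 0.9% saline set by McFarland standard, spread evenly on nutrient agar. Cups placed equidistant on the surface and filled with compound solutions prepared as for the agar dilution test, at several concentrations. Inhibition zone measured after 24 h at 37 °C.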
row,Structure (SMILES),zone of inhibition at 80 µg/mL [mm]
1,C=C[C@]1(C)C[C@@H](OC(=O)CSCCN(CC)CC)[C@]2(C)[C@H](C)CC[C@]3(CCC(=O)[C@H]32)[C@@H](C)[C@@H]1O [TIAMULIN],14.5
2,C=C[C@]1(C)C[C@@H](OC(=O)CSC(C)(C)CNC(=O)c2cc3ccccc3[nH]2)[C@]2(C)[C@H](C)CC[C@]3(CCC(=O)[C@H]32)[C@@H](C)[C@@H]1O,10.3

# Test system: Staphylococcus epidermidis
# Experiment: Antibacterial activity against methicillin-resistant Staphylococcus epidermidis at 160 ug/ml after 24 hrs by Oxford cup assay
# Type: functional
# Details: read-out: IZ
# Procedure, shortened: as §2
row,Structure (SMILES),zone of inhibition at 160 µg/mL [mm]
1,C=C[C@]1(C)C[C@@H](OC(=O)CSCCN(CC)CC)[C@]2(C)[C@H](C)CC[C@]3(CCC(=O)[C@H]32)[C@@H](C)[C@@H]1O [TIAMULIN],15.6
2,C=C[C@]1(C)C[C@@H](OC(=O)CSC(C)(C)CNC(=O)c2cc3ccccc3[nH]2)[C@]2(C)[C@H](C)CC[C@]3(CCC(=O)[C@H]32)[C@@H](C)[C@@H]1O,8.84

# Test system: Staphylococcus epidermidis
# Experiment: Antibacterial activity against methicillin-resistant Staphylococcus epidermidis at 320 ug/ml after 24 hrs by Oxford cup assay
# Type: functional
# Details: read-out: IZ
# Procedure, shortened: as §2
row,Structure (SMILES),zone of inhibition at 320 µg/mL [mm]
1,C=C[C@]1(C)C[C@@H](OC(=O)CSCCN(CC)CC)[C@]2(C)[C@H](C)CC[C@]3(CCC(=O)[C@H]32)[C@@H](C)[C@@H]1O [TIAMULIN],16.4
2,C=C[C@]1(C)C[C@@H](OC(=O)CSC(C)(C)CNC(=O)c2cc3ccccc3[nH]2)[C@]2(C)[C@H](C)CC[C@]3(CCC(=O)[C@H]32)[C@@H](C)[C@@H]1O,9

# Test system: Staphylococcus aureus
# Experiment: Antibacterial activity against methicillin-resistant Staphylococcus aureus at 80 ug/ml after 24 hrs by Oxford cup assay
# Type: functional
# Details: read-out: IZ
# Procedure, shortened: as §2
row,Structure (SMILES),zone of inhibition at 80 µg/mL [mm]
1,C=C[C@]1(C)C[C@@H](OC(=O)CSCCN(CC)CC)[C@]2(C)[C@H](C)CC[C@]3(CCC(=O)[C@H]32)[C@@H](C)[C@@H]1O [TIAMULIN],16.5
2,C=C[C@]1(C)C[C@@H](OC(=O)CSC(C)(C)CNC(=O)c2cc3ccccc3[nH]2)[C@]2(C)[C@H](C)CC[C@]3(CCC(=O)[C@H]32)[C@@H](C)[C@@H]1O,9.05

# Test system: Staphylococcus aureus
# Experiment: Antibacterial activity against methicillin-resistant Staphylococcus aureus at 160 ug/ml after 24 hrs by Oxford cup assay
# Type: functional
# Details: read-out: IZ
# Procedure, shortened: as §2
row,Structure (SMILES),zone of inhibition at 160 µg/mL [mm]
1,C=C[C@]1(C)C[C@@H](OC(=O)CSCCN(CC)CC)[C@]2(C)[C@H](C)CC[C@]3(CCC(=O)[C@H]32)[C@@H](C)[C@@H]1O [TIAMULIN],17.6
2,C=C[C@]1(C)C[C@@H](OC(=O)CSC(C)(C)CNC(=O)c2cc3ccccc3[nH]2)[C@]2(C)[C@H](C)CC[C@]3(CCC(=O)[C@H]32)[C@@H](C)[C@@H]1O,8.77

# Test system: Staphylococcus aureus
# Experiment: Antibacterial activity against methicillin-resistant Staphylococcus aureus at 320 ug/ml after 24 hrs by Oxford cup assay
# Type: functional
# Details: read-out: IZ
# Procedure, shortened: as §2
row,Structure (SMILES),zone of inhibition at 320 µg/mL [mm]
1,C=C[C@]1(C)C[C@@H](OC(=O)CSCCN(CC)CC)[C@]2(C)[C@H](C)CC[C@]3(CCC(=O)[C@H]32)[C@@H](C)[C@@H]1O [TIAMULIN],18.3
2,C=C[C@]1(C)C[C@@H](OC(=O)CSC(C)(C)CNC(=O)c2cc3ccccc3[nH]2)[C@]2(C)[C@H](C)CC[C@]3(CCC(=O)[C@H]32)[C@@H](C)[C@@H]1O,8.52

# Test system: Streptococcus agalactiae
# Experiment: Antibacterial activity against Streptococcus agalactiae after 48 hrs by agar dilution method
# Type: functional
# Details: not given
# Procedure, shortened: (§3)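 Agar dilution per NCCLS on clinical isolates. 2-fold serial dilutions of compound (2 mL) mixed into 18 mL hot Mueller-Hinton agar. Inoculum from blood slants, adjusted to approx. 10⁵–10⁶ cfu/mL in sterile 0.90% NaCl, then spotted onto the plates. Incubated 36.5 °C, 48 h. MIC is the lowest concentration giving complete growth inhibition. Run in triplicate at pH 7.40.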
row,Structure (SMILES),MIC [µg/mL]
1,C=C[C@]1(C)C[C@@H](OC(=O)CSCCN(CC)CC)[C@]2(C)[C@H](C)CC[C@]3(CCC(=O)[C@H]32)[C@@H](C)[C@@H]1O [TIAMULIN],2
2,C=C[C@]1(C)C[C@@H](OC(=O)CSC(C)(C)CNC(=O)c2cc3ccccc3[nH]2)[C@]2(C)[C@H](C)CC[C@]3(CCC(=O)[C@H]32)[C@@H](C)[C@@H]1O,8

# Test system: Escherichia coli
# Experiment: Antibacterial activity against Escherichia coli after 48 hrs by agar dilution method
# Type: functional
# Details: not given
# Procedure, shortened: as §3
row,Structure (SMILES),MIC [µg/mL]
1,C=C[C@]1(C)C[C@@H](OC(=O)CSCCN(CC)CC)[C@]2(C)[C@H](C)CC[C@]3(CCC(=O)[C@H]32)[C@@H](C)[C@@H]1O [TIAMULIN],2
2,C=C[C@]1(C)C[C@@H](OC(=O)CSC(C)(C)CNC(=O)c2cc3ccccc3[nH]2)[C@]2(C)[C@H](C)CC[C@]3(CCC(=O)[C@H]32)[C@@H](C)[C@@H]1O,16

# Test system: Staphylococcus epidermidis
# Experiment: Antibacterial activity against methicillin-resistant Staphylococcus epidermidis after 48 hrs by agar dilution method
# Type: functional
# Details: not given
# Procedure, shortened: (§4)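 Agar dilution per NCCLS: 2-fold serial dilutions incorporated into hot Mueller-Hinton agar. Clinical isolates grown from blood slants, suspended in sterile 0.90% NaCl to about 10⁵–10⁶ cfu/mL, spotted onto plates. Incubation 36.5 °C, 48 h. MIC taken as the lowest concentration giving complete growth inhibition. Run in triplicate at pH 7.40.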
row,Structure (SMILES),MIC [µg/mL]
1,C=C[C@]1(C)C[C@@H](OC(=O)CSCCN(CC)CC)[C@]2(C)[C@H](C)CC[C@]3(CCC(=O)[C@H]32)[C@@H](C)[C@@H]1O [TIAMULIN],2
2,C=C[C@]1(C)C[C@@H](OC(=O)CSC(C)(C)CNC(=O)c2cc3ccccc3[nH]2)[C@]2(C)[C@H](C)CC[C@]3(CCC(=O)[C@H]32)[C@@H](C)[C@@H]1O,16

# Test system: Staphylococcus aureus
# Experiment: Antibacterial activity against methicillin-resistant Staphylococcus aureus after 48 hrs by agar dilution method
# Type: functional
# Details: not given
# Procedure, shortened: as §4
row,Structure (SMILES),MIC [µg/mL]
1,C=C[C@]1(C)C[C@@H](OC(=O)CSCCN(CC)CC)[C@]2(C)[C@H](C)CC[C@]3(CCC(=O)[C@H]32)[C@@H](C)[C@@H]1O [TIAMULIN],0.5
2,C=C[C@]1(C)C[C@@H](OC(=O)CSC(C)(C)CNC(=O)c2cc3ccccc3[nH]2)[C@]2(C)[C@H](C)CC[C@]3(CCC(=O)[C@H]32)[C@@H](C)[C@@H]1O,2
